Measurements gathered from unrelated publications.
Each line is one published result; the experiments were not run side by side.
CDK4 with cyclin D1: Cyclin-dependent kinase 4, with cyclin D1 (CDK4, Homo sapiens, UniProt P11802)
CDK4: Cyclin-dependent kinase 4 (CDK4, Homo sapiens, UniProt P11802)
CDK4 with cyclin D3: Cyclin-dependent kinase 4, with cyclin D3 (CDK4, Homo sapiens, UniProt P11802)

SMILES	target	assay	conditions	remaining binding [%]
O=C(NCC1CCOCC1)c1n[nH]cc1NC(=O)c1c(F)cccc1F	CDK4 with cyclin D1	binding, competition with immobilised ligand	1 µM	47
c1ccc(N2CCN(Cc3nc4ccccc4[nH]3)CC2)nc1	CDK4	binding, competition with immobilised ligand	1 µM	100
COc1cnc(Nc2cccc(S(N)(=O)=O)c2)nc1N1CCN(c2ccccc2)C(=O)C1	CDK4	binding, competition with immobilised ligand	1 µM	99
CCCCN(CCCC)C(=O)CN1C[C@@H](c2cc(OC)c3c(c2)OCO3)[C@H](C(=O)O)[C@H]1CC(C)(C)CCC	CDK4	cell-free assay, competition with immobilised ligand	1 µM	100
COc1ncc2cc3ccccc3nc2c1C#N	CDK4 with cyclin D3	cell-free assay, competition with immobilised ligand	5 µM	100
FC(F)(F)Oc1cccc(-c2cnc3ccc(-c4ccncc4)nn23)c1	CDK4	cell-free assay, competition with immobilised ligand	5 µM	81
CNC(=O)[C@@H]1CC[C@@H](n2c(-c3ccc4cnccc4c3)nc3ccc(C(=O)NCc4cccc(C(N)=O)c4)cc32)C1	CDK4 with cyclin D3	binding, competition with immobilised ligand	1 µM	100
O=C(c1ccc(Nc2ncc(Cl)c(-c3cc4ccccc4s3)n2)cc1)N1CCC(N2CCCC2)CC1	CDK4	binding, competition with immobilised ligand	1 µM	21
c1cnn2ncc(-c3ccnc(N4CCC45COC5)n3)c2c1	CDK4	binding	1 µM	78
Cc1nc(N2CC[C@@H](O)C2)ncc1-c1cc(C(F)(F)F)cc2[nH]ncc12	CDK4	binding, competition with immobilised ligand	1 µM	63
C[C@H]1CCN(c2nccc(-c3cnn4ncccc34)n2)C1	CDK4	binding	1 µM	95
C=CC(=O)N1CCC(C(=O)NCC(=O)N2CCN(c3nc(-c4cnc(N)nc4C(F)F)nc(N4CCOCC4)n3)CC2)CC1	CDK4 with cyclin D3	binding, competition with immobilised ligand	1 µM	100
Cc1cnc(Nc2ccc(C(=O)N3CCC(N4CCCC4)CC3)cc2)nc1-c1cc2ccccc2s1	CDK4	binding, competition with immobilised ligand	1 µM	40
Cc1cc(NC(=O)c2cccc(S(F)(F)(F)(F)F)c2)cc(-n2ccn3nc(-c4cccnc4)cc23)c1	CDK4	cell-free assay, competition with immobilised ligand	1 µM	79.3
CN(C)c1ncc(F)c(-c2cnn3ncccc23)n1	CDK4	binding	1 µM	100
O=C(Nc1c[nH]nc1C(=O)NC1CCNCC1)c1cc(F)cc(F)c1	CDK4 with cyclin D1	binding, competition with immobilised ligand	1 µM	66

SMILES	target	assay	conditions	remaining binding [%]
Nc1ncc2c(n1)-c1c([nH]c3ccc(C#CC4CC4)cc13)CCCC2	CDK4	binding, competition with immobilised ligand	1 µM	84
O=C(NCCCN1CCOCC1)c1ccc(Nc2ncc(Cl)c(-c3ccc(Cl)s3)n2)cc1	CDK4	binding, competition with immobilised ligand	1 µM	50
O=S(=O)(NC1CCC(c2cc(F)ccc2F)(S(=O)(=O)c2ccc(Cl)cc2)CC1)C(F)(F)F (centres unmarked)	CDK4 with cyclin D3	cell-free assay, competition with immobilised ligand	1 µM	91
O=C(NCCCN1CCOCC1)c1ccc(Nc2nccc(-c3cc4ccccc4s3)n2)cc1	CDK4 with cyclin D3	binding, competition with immobilised ligand	1 µM	72
COc1cnc(Nc2cccc(S(N)(=O)=O)c2)nc1N1CCN(c2ccccc2)CC1	CDK4	binding, competition with immobilised ligand	1 µM	76
O=C(c1ccc(Nc2ncc(Cl)c(-c3ccc(Cl)s3)n2)cc1)N1CCC(N2CCCC2)CC1	CDK4 with cyclin D1	binding, competition with immobilised ligand	1 µM	0.1
C[C@@H](c1ccc(-n2cnc3c(N)ncnc32)cc1)N1CCc2nn(C)c(Cc3ccccc3)c2C1=O	CDK4 with cyclin D3	binding, competition with immobilised ligand	0.1 µM	68
CC(C)CC(=O)N1CCc2nc(-c3ccc(Br)cc3)nc(N(C)Cc3ccccc3)c2C1	CDK4 with cyclin D3	cell-free assay, competition with immobilised ligand	0.1 µM	100
Cc1cnn2ncc(-c3ccnc(N(C)C)n3)c2c1	CDK4	binding	1 µM	95
CN(C)CC#Cc1ccc(OCCCc2sc(N3CCc4cccc(C(=O)Nc5nc6ccccc6s5)c4C3)nc2C(=O)O)c(F)c1	CDK4	cell-free assay, competition with immobilised ligand	1 µM	100
F[C@@H]1CCN(c2nccc(-c3cnn4ncccc34)n2)C1	CDK4 with cyclin D3	binding	1 µM	92
c1cncc(-c2cccc(Nc3nccc(NC4CCCCC4)n3)c2)c1	CDK4 with cyclin D3	binding, competition with immobilised ligand	10 µM	86
CN(c1nccc(-c2cnn3ncccc23)n1)C1CC1	CDK4 with cyclin D3	binding	1 µM	100
N#CC1(c2ccccn2)CCN(Cc2cc(C(=O)N3CCCC3)c(=O)n3ccccc23)CC1	CDK4 with cyclin D1	cell-free assay, competition with immobilised ligand	1 µM	100
O=C(c1ccc(Nc2nccc(-c3cc4ccccc4s3)n2)cc1)N1CCC(N2CCCC2)CC1	CDK4 with cyclin D3	binding, competition with immobilised ligand	1 µM	18
N[C@H]1CCN(c2nccc(-c3cnn4ncccc34)n2)C1	CDK4	binding	1 µM	75
